Test results reported in ChEMBL document CHEMBL3271933, “Inhibitors of hepatic mixed function oxidase. 3. Inhibition of hepatic microsomal aniline hydroxylase and aminopyrine demethylase by 2,6- and 2,4-dihydroxyphenyl alkyl ketones and related compounds” (J Med Chem, 1977).
Counter-ions that a name gives are not always drawn. Calls of active or inactive are those of the source. The rule behind the calls is not given here.

Legend:
[1] = Inhibition of aniline hydroxylase activity of mixed function oxidase system in Wistar rat liver microsomes assessed as conversion of aniline to p-aminophenol after 10 mins; settings: read-out: I50
[2] = Inhibition of aminopyrine demethylase activity of mixed function oxidase system in Wistar rat liver microsomes assessed as conversion of aminopyrine to 4-aminoantipyrine after 20 mins; settings: read-out: I50
How it was run: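 Microsomes from phenobarbitone-pretreated male Wistar rats, with the same NADPH-generating cofactors. Incubation in 3.0 mL containing aminopyrine 1.5 μmol and 5.6 mg protein in pH 7.4 phosphate, 20 min. 4-Aminoantipyrine formed was assayed. Benzyl ethers added in DMSO; other inhibitors usually in water. I50 taken from 5–7 inhibitor levels, means of duplicates.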

Mus musculus [3] = assay: In vivo inhibition of mixed function oxidase system in mouse assessed as increase in zoxazolamine-induced paralysis time at 100 mg/kg, ip pretreated for 10 mins followed by zoxazolamine-challenge relative to control; set-up: scale not given: the % may be the effect or the level left; settings: route intraperitoneal
Mus musculus [4] = assay: In vivo inhibition of mixed function oxidase system in mouse assessed as prolongation of hexobarbital-induced sleeping time at 100 mg/kg, ip pretreated for 10 mins followed by hexobarbital-challenge relative to control; set-up: scale not given: the % may be the effect or the level left; settings: route intraperitoneal
Rattus norvegicus = organism: Rattus norvegicus; assay: Inhibition of aniline hydroxylase activity of mixed function oxidase system in Wistar rat liver microsomes assessed as conversion of aniline to p-aminophenol at 10^-3 M after 10 mins

| SMILES | IC50 [1] [µM] | IC50 [2] [µM] | Activity (Mus musculus [3]) [%] | Activity (Mus musculus [4]) [%] | inhibition (Rattus norvegicus) |
| --- | --- | --- | --- | --- | --- |
| CCCCOCCOCCOCc1cc2c(cc1CCC)OCO2 [PIPERONYL BUTOXIDE] | 420 | 420 | – | – | – |
| CC(=O)c1c(O)cccc1OCc1ccccc1 | 190 | 80 | 156 | 170 | – |
| CCC(=O)c1ccc(O)cc1O | 750 | 160 | – | – | – |
| CC(=O)c1c(O)cccc1O | 210 | 140 | 164 | 190 | – |
| COc1cccc(O)c1C(C)=O | 200 | 90 | – | 233 | – |
| CC(=O)c1ccc(O)cc1O | 700 | 520 | 77 | 127 | – |
| CCCC(C(=O)OCCN(CC)CC)(c1ccccc1)c1ccccc1 [PROADIFEN HYDROCHLORIDE] | 290 | 6 | – | – | – |
| O=Cc1ccc(O)cc1O | 1400 | 1100 | – | – | – |
| CCC(=O)c1ccc(OC)cc1O | – | 170 | – | – | inactive |
| CC(=O)c1ccccc1O | 390 | 320 | – | – | – |
| O=Cc1c(O)cccc1O | 200 | 650 | – | – | – |
